The values that follow come from ChEMBL document CHEMBL3580644, “Synthesis of piperlongumine analogues and discovery of nuclear factor erythroid 2-related factor 2 (Nrf2) activators as potential neuroprotective agents” (J Med Chem, 2015).

Data set [1] is described as follows: Cytotoxicity against rat PC12 cells assessed as reduction in cell viability at 20 uM incubated for 24 hrs by MTT assay. The format is cell-based. As to conditions: pc-12, 24 h.
In data set [2] the test system is PC-12. Description: Induction of antioxidant genes expression in rat PC12 cells assessed as increase in HO1 mRNA level at 20 uM incubated for 6 hrs by qRT-PCR method. The format is functional, cell-based. The gist of the method: (§1)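 PC12 cells, 1×10^6 per 60-mm dish, 1 day, then 20 μM compound for 0, 3, 6 and 12 h; total RNA isolated, quantified by 260/280 absorbance; mRNA by real-time RT-PCR normalized to GAPDH; mean ± SD of three independent experiments versus 0 h.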
On the technique in general: Real-time PCR tracks product formation cycle by cycle.

Data set [3] deals with PC-12. Put plainly: Cytoprotection activity against H2O2-induced oxidative stress in rat PC12 cells assessed as Trx activity at pre-incubated for 24 hrs before H2O2 exposure for 12 hrs by recombinant rat TrxR1 based assay. The format is functional, cell-based. A digest of the protocol:
(§2)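 Cellular Trx activity: extract with 20 μg protein incubated 30 min at 37 °C in 100 mM Tris-HCl pH 7.4 with 0.3 mM insulin, 660 μM NADPH, 3 mM EDTA, 60 nM recombinant rat TrxR1; stopped with 1 mM DTNB in 6 M guanidine-HCl pH 8.0; A412 minus TrxR-free blank; % of DMSO control.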

Data set [4] can be described thus: Antioxidant activity assessed as DPPH radical scavenging activity at 20 uM incubated for 30 mins by spectrophotometry. The note with it: 0.5 h. It is filed as physicochemical. A general note: The DPPH test is a chemical assay of radical scavenging.
Data set [5] has as its system PC-12. Description: Cytoprotection activity against H2O2-induced cytotoxicity in rat PC12 cells assessed as cell viability at 20 uM pre-incubated for 24 hrs before H2O2 exposure for 12 hrs by MTT assay. It is filed as functional, cell-based. (Tetrazolium dyes change colour on reduction, which living cells bring about.)
In data set [6] the test system is PC-12. Description: Cytoprotection activity against 6-OHDA-induced cytotoxicity in rat PC12 cells assessed as cell viability at 10 and 20 uM pre-incubated for 24 hrs before 6-OHDA exposure for 12 hrs in presence of non-trageting shRNA by MTT assay. The format is functional, cell-based.
The subject of data set [7] is PC-12. Description: Induction of antioxidant genes expression in rat PC12 cells assessed as increase in TrxR1 mRNA level at 20 uM incubated for 12 hrs by qRT-PCR method. It is filed as functional, cell-based. A digest of the protocol: as §1
For data set [8], the system named is PC-12. Description: Induction of antioxidant genes expression in rat PC12 cells assessed as increase in TrxR1 mRNA level at 20 uM incubated for 6 hrs by qRT-PCR method. It is filed as functional, cell-based. A digest of the protocol: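 PC12 cells (1×10^6 per 60-mm dish) seeded 1 day, then exposed to 20 μM compound for 0, 3, 6 and 12 h. Total RNA isolated and quantified by 260/280 absorbance. Transcripts measured by qRT-PCR, normalized to GAPDH internal control, compared against 0 h control. Means ± SD of three independent experiments.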

For data set [9], the system named is PC-12. Description: Cytoprotection activity against 6-OHDA-induced oxidative stress in rat PC12 cells assessed as NQO1 activity at pre-incubated for 24 hrs before 6-OHDA exposure for 12 hrs by DCPIP dye reduction based spectrophotometry. It is filed as functional, cell-based. A digest of the protocol: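 NQO1: PC12 lysate in RIPA buffer, 5 μg protein into 20 mM Tris-HCl pH 7.4, 200 μM NADH, 40 μM DCPIP; A600 decrease read every 8 s for 2 min at room temperature ± 20 μM dicoumarol; dicoumarol-inhibitable rate used, expressed as % of DMSO control. Cells pretreated 24 h; stress lines then 500 μM H2O2 or 200 μM 6-OHDA 12 h.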

Data set [10] deals with PC-12. Description: Cytoprotection activity against 6-OHDA-induced oxidative stress in rat PC12 cells assessed as GSH level at pre-incubated for 24 hrs before 6-OHDA exposure for 12 hrs. The format is functional, cell-based. The gist of the method: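 Total glutathione: cells extracted in KPE buffer (0.1% Triton X-100, 0.6% sulfosalicylic acid, 5 mM EDTA, 0.1 M PBS pH 7.5), sonicated on ice, centrifuged 3000 g 4 min at 4 °C; supernatant assayed enzymatically. PC12 cells 1×10^6 in 60-mm dishes, compound 24 h; stress lines add 500 μM H2O2 or 200 μM 6-OHDA 12 h.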

Data set [11] has as its system PC-12. Put plainly: Induction of total Nrf2 protein expression in rat PC12 cells at 20 uM incubated for 2 to 8 hrs by Western blotting method. It is filed as functional, cell-based. The gist of the method: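 Seeded at 1×10^6 cells per 60-mm dish for 24 h, PC12 cells were treated with 20 μM compound for 0, 2, 4 and 8 h. Whole-cell, cytosolic and nuclear protein extracts were then prepared and Nrf2 probed by Western blot.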

For data set [12], the system named is PC-12. Description: Cytoprotection activity against H2O2-induced cytotoxicity in rat PC12 cells assessed as increase in cell viability pre-incubated for 24 hrs before H2O2 exposure for 12 hrs by MTT assay. The format is functional, cell-based.
Data set [13] concerns PC-12. Description: Induction of antioxidant genes expression in rat PC12 cells assessed as increase in Trx1 mRNA level at 20 uM incubated for 6 hrs by qRT-PCR method. It is filed as functional, cell-based. A digest of the protocol:
as §1

Data set [14] relates to PC-12. Description: Cytoprotection activity against 6-OHDA-induced oxidative stress in rat PC12 cells assessed as Trx activity at pre-incubated for 24 hrs before 6-OHDA exposure for 12 hrs by recombinant rat TrxR1 based assay. The format is functional, cell-based. A digest of the protocol: as §2
Data set [15] concerns PC-12. Put plainly: Cytoprotection activity against 6-OHDA-induced cytotoxicity in rat PC12 cells assessed as cell viability at 10 and 20 uM pre-incubated for 24 hrs before 6-OHDA exposure for 12 hrs by LDH release assay. The format is functional, cell-based.
The subject of data set [16] is PC-12. Description: Cytoprotection activity against 6-OHDA-induced cytotoxicity in rat PC12 cells assessed as cell viability at 10 and 20 uM pre-incubated for 24 hrs before 6-OHDA exposure for 12 hrs in presence of shNrf2 by MTT assay. It is filed as functional, cell-based.
Data set [17] deals with PC-12. Put plainly: Cytoprotection activity against 6-OHDA-induced oxidative stress in rat PC12 cells assessed as reduction in ROS generation at 10 and 20 uM pre-incubated for 24 hrs before 6-OHDA exposure for 5 hrs by DCFH-DA dye based fluorescent microscopy. The format is functional, cell-based.
Data set [18] relates to PC-12. Put plainly: Induction of antioxidant genes expression in rat PC12 cells assessed as increase in Trx1 mRNA level at 20 uM incubated for 3 hrs by qRT-PCR method. It is filed as functional, cell-based. A digest of the protocol: as §1
A short description of data set [19]: Cytotoxicity against human L02 cells assessed as reduction in cell viability at 20 uM to 100 uM incubated for 24 hrs by MTT assay. As to conditions: l02, 24 h. It is filed as cell-based.
The test system of data set [20] is PC-12. Put plainly: Cytoprotection activity against 6-OHDA-induced apoptosis in rat PC12 cells assessed as reduction in apoptotic nuclei levels at 10 and 20 uM pre-incubated for 24 hrs before 6-OHDA exposure for 5 hrs by Hoechst 33342 staining based fluorescent microscopy. The format is functional, cell-based. A digest of the protocol: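 PC12 cells seeded 2×10^5/well, grown 1 day, pretreated with compound 24 h, then medium replaced with fresh medium containing 200 μM 6-OHDA or 500 μM H2O2 for 5 h; Hoechst 33342 added at 5 μg/mL final; condensed, brightly fluorescent nuclei counted as apoptotic under fluorescence microscopy.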

The subject of data set [21] is PC-12. Description: Induction of antioxidant genes expression in rat PC12 cells assessed as increase in GCLM mRNA level at 20 uM incubated for 6 hrs by qRT-PCR method. It is filed as functional, cell-based. A digest of the protocol: as §1

The source made the active and inactive calls. The calls are words filed in the database; no cut-off is given here.

As to `COc1ccc(/C=C/C(=O)N2CCCC2=O)cc1`, the Activity entry was “Non-toxic” in data set [1]; “Not Active” in data set [4]; “Dose-dependent effect” with PC-12 [12]; “Dose-dependent effect” with PC-12 [17]; “Non-toxic” in data set [19]. For the same molecule, the outcome with PC-12 [2], in the data set on PC-12 [3], with PC-12 [5], with PC-12 [6], in the data set with PC-12 [7] and with PC-12 [8] was Active. The result with PC-12 [9], in the data set on PC-12 [10], in the data set on PC-12 [11], with PC-12 [13], in the data set with PC-12 [14] and in the data set with PC-12 [15] was Active. Besides, the outcome in the data set with PC-12 [18], in the data set on PC-12 [20] and in the data set with PC-12 [21] was Active. Also, the result with PC-12 [16] was inactive.
Regarding `COc1cc(/C=C/C(=O)N2CCCCC2=O)cc(OC)c1OC`, the Activity entry was “Non-toxic” in [1]; “Not Active” in data set [4]; “Dose-dependent effect” in the data set on PC-12 [12]; “Dose-dependent effect” in the data set with PC-12 [17]; “Non-toxic” in data set [19]. The outcome in the data set on PC-12 [2], in the data set on PC-12 [3], in the data set on PC-12 [5], with PC-12 [6], in the data set on PC-12 [7] and in the data set on PC-12 [8] was Active. Besides, the result in the data set on PC-12 [9], in the data set with PC-12 [10], in the data set on PC-12 [11], in the data set with PC-12 [13], in the data set on PC-12 [14] and in the data set on PC-12 [15] was Active. Further, the outcome in the data set with PC-12 [18], in the data set with PC-12 [20] and in the data set with PC-12 [21] was Active. The outcome in the data set on PC-12 [16] was inactive.
